OX1R antag-1 – antagonists of human orexin 1 receptor (OX1R). O43613. OX1R-expressing cells, FRET antagonist read-out. inhibition, % at 6.6 µM. 1.8% of 330,000 active. AID 485270; in the data active means inhibition mostly above about 38%, no sharp cut-off; inactive means mostly below about 40%;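 further: 0% = agonist challenge alone and 100% = reference antagonist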
OX1R antag-2 – antagonists of human orexin 1 receptor | CHO/OX1R cells, Fluo-8 calcium fluorescence, orexin A | inhibition, % at 5 µM | 0.43% of 330,000 active | AID 434989;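 active means inhibition above its plate's threshold, mean inhibition of all tested compounds on the plate plus 3 SD, cut at about 37% in these data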;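 further: 0% = orexin A challenge wells and 100% = SB-334867-A antagonist wells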
CHO parental Ca – counter-screen: ATP calcium response change in parental CHO cells; parental CHO-K1, ATP-induced calcium, Fluo-8 fluorescence; inhibition, % at 5.6 µM; 0.63% of 330,000 active;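 active means inhibition above that plate's mean sample inhibition plus 3 SD, cut at about 26% in these data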;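 further: 0% = ATP-challenged DMSO wells and 100% = DMSO wells without ATP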
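Material: Parental CHO cells | Reagent: ATP | Compound dosing: Single nominal dose of 5.6 µM per compound | Detection: Intracellular calcium via Fluo-8 no-wash fluorescent dye | Read-out: % inhibition of ATP-induced calcium mobilization | Benchmarks: Low control ATP plus DMSO, high control DMSO only | Replicates: Singlicate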
TAAR1 ag – agonists of human TAAR1; Q96RJ0; CHO RD-HGA16 TAAR1, Fluo-8 calcium fluorescence; vehicle wells 0%, saturating PEA agonist 100%; activation, % at 3 µM; AID 624467; 0.99% of 360,000 active;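 active means activation above the mean activation of all test compounds in the run plus 3 SD, cut at about 38% in these data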
Target sequence (Q96RJ0 whole entry, looked up): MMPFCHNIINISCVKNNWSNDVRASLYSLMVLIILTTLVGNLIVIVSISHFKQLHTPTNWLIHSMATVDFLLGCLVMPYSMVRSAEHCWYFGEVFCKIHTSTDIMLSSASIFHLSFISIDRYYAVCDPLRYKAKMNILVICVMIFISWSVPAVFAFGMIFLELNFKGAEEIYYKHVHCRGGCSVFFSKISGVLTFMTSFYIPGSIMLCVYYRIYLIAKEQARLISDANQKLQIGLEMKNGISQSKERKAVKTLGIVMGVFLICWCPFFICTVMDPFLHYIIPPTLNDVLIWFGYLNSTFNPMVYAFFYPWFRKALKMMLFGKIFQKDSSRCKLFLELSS
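Test system: RD-HGA16 (CHO) cells co-expressing Gα16 and hTAAR1 / Benchmarks: DMSO vehicle as 0%, PEA at EC100 as 100% / Repeats: no replicates (n 1) / Measure: % activation from peak over basal fluorescence ratio, DMSO-to-PEA scaled / Timing: 17-24 h plating, Fluo-8 75 min 37 °C, 30 min RT / Technique: kinetic Fluo-8 calcium fluorescence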
GPR7 antag – blocks human GPR7 receptor signaling; inhibition, % at 4.4 µM; 1.1% of 290,000 active; GPR7-expressing cells, fluorescence antagonist assay; AID 1861; in the data active means inhibition above about 16%, passing the limit was not always enough;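 further: cells stimulated with the agonist NPW; 0% = agonist with vehicle and 100% = vehicle without agonist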
TAAR1 antagonist – antagonists of human TAAR1; Q96RJ0; CHO RD-HGA16 TAAR1, Fluo-8 calcium fluorescence, antagonist; inhibition, % at 3 µM; 1.5% of 360,000 active;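 active means inhibition above a per-plate cutoff, the mean inhibition of test compounds on that plate plus 3 SD, cut at about 49% in these data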;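 further: 0% = DMSO plus EC80 beta-PEA response and 100% = DMSO alone without agonist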
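System: RD-HGA16 CHO cells with stable hTAAR1 and Gα16 | Probe or stimulus: EC80 β-phenethylamine stimulus | Dosing: 3 µM, single point | Times: Dye loading 75 min at 37 °C, then 30 min room temperature | Measured by: Fluo-8 calcium-sensitive fluorescence | Read-out basis: % inhibition of agonist calcium response | Replicates: n of 1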
TAAR1 nonsel count – nonselective antagonist in TAAR1 antagonist counter-screen; AID 651780; shares compounds with TAAR1 antagonist; inhibition, % at 3 µM; counterscreen cell line, calcium fluorescence, antagonist mode; 77% of 2,400 active; in the data active means inhibition above about 22%;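 further: CHO-Ga16 host cells stimulated with ATP at an EC80 level; 0% = agonist EC80 plus vehicle and 100% = vehicle without agonist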
TAAR1 ant conf – human TAAR1 antagonism, confirmed. shares compounds with TAAR1 antagonist. TAAR1-expressing cells, fluorescence antagonist read-out. inhibition, % at 3 µM. 40% of 2,400 active. AID 651785; in the data active means inhibition above about 49%;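 further: CHO-Ga16 host cells challenged with agonist PEA near its EC80; 0% = agonist at EC80 plus vehicle and 100% = vehicle with no agonist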
Ga16 ag counter – nonselective Ga16 agonist in TAAR1 antagonist counter-screen | shares compounds with TAAR1 antagonist | 18% of 2,400 active | AID 651953 | activation, % at 3 µM | Ga16-expressing cells, calcium fluorescence, agonist counterscreen; in the data active means activation above about 12%;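 further: 0% = vehicle wells and 100% = saturating stimulus response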
TAAR1 ag count – counter-screen for human TAAR1 antagonists: TAAR1 agonists | activation, % at 3 µM | AID 651955 | 2% of 2,400 active | hTAAR1 cell line, fluorescence activation, agonist mode | shares compounds with TAAR1 antagonist; in the data active means activation above about 37%;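 further: CHO cells stably expressing TAAR1 with calcium dye readout; 0% = DMSO vehicle and 100% = full agonist response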
Starred values were filed as active, the others as inactive. Most compounds without a hit are left out; they make up all but 4.6% or so of the library.

Screening Oc1ccccc1C1=Nc2nc3ccccc3n2C(c2ccccc2)C1 (centres undefined) returned OX1R antag-1 54, OX1R antag-2 -28, CHO parental Ca -33, TAAR1 ag 13, GPR7 antag -10, TAAR1 antagonist 54*, TAAR1 nonsel count 31*, TAAR1 ant conf 28, Ga16 ag counter 4 and TAAR1 ag count -3.
`O=C(O)CSCc1cnn(-c2ccccc2)c1-n1cccc1` gave OX1R antag-1 8, OX1R antag-2 -3, CHO parental Ca -2, TAAR1 ag 3, GPR7 antag -6 and TAAR1 antagonist -14.
COc1cccc(C(=O)N(Cc2ccc(N(C)C)cc2)C2CCS(=O)(=O)C2)c1 (centres undefined) was read as OX1R antag-1 8, OX1R antag-2 -12, CHO parental Ca -8, TAAR1 ag -2, GPR7 antag -5, TAAR1 antagonist 106*, TAAR1 nonsel count 4, TAAR1 ant conf -4, Ga16 ag counter 5 and TAAR1 ag count 4.
Screening COc1cc2c(cc1NC(=O)COc1ccccc1OC)oc1ccccc12 returned OX1R antag-1 -2, OX1R antag-2 -4, CHO parental Ca -2, TAAR1 ag 1, GPR7 antag -12 and TAAR1 antagonist 12.
CCOc1ccc(OCCSc2nc3ccccc3c(=O)[nH]2)cc1 was read as OX1R antag-1 4, OX1R antag-2 -6, CHO parental Ca -4, TAAR1 ag 33, GPR7 antag -8, TAAR1 antagonist 63*, TAAR1 nonsel count 9, TAAR1 ant conf 26, Ga16 ag counter 8 and TAAR1 ag count 16.
`COc1ccc(C(=O)c2[nH]c(N)c(C(=O)c3c[nH]c4ccccc34)c2-c2ccc(F)c(OC)c2)cc1` gave TAAR1 ag 8 and TAAR1 antagonist 15.
For NC(=O)c1ccccc1NS(=O)(=O)c1cccs1 the results were OX1R antag-1 13, OX1R antag-2 12, CHO parental Ca -15, TAAR1 ag 10, GPR7 antag -1 and TAAR1 antagonist -15.
For Cc1cccc(OCCn2nc(C(=O)O)c3ccccc3c2=O)c1 the results were OX1R antag-1 31, OX1R antag-2 -24, CHO parental Ca -17, TAAR1 ag 16, GPR7 antag -9 and TAAR1 antagonist 10.
Screening Cc1ccc(S(=O)(=O)NC2CCCc3ccccc32)cc1C (centres undefined) returned OX1R antag-1 22, OX1R antag-2 -9, CHO parental Ca 7, TAAR1 ag 12, GPR7 antag -10, TAAR1 antagonist 50*, TAAR1 nonsel count 11, TAAR1 ant conf 39, Ga16 ag counter 5 and TAAR1 ag count 10.
For CCn1c2ccccc2c2cc(NC(=O)c3coc(=O)c(Br)c3)ccc21 the results were OX1R antag-1 15, OX1R antag-2 -16, CHO parental Ca -4, TAAR1 ag 5, GPR7 antag -14, TAAR1 antagonist 105*, TAAR1 nonsel count 16, TAAR1 ant conf 18, Ga16 ag counter 5 and TAAR1 ag count 5.
Screening Cc1sc2ncnc(N3CCC(C(=O)Nc4cc(S(C)(=O)=O)ccc4Cl)CC3)c2c1C returned OX1R antag-1 20, OX1R antag-2 -20, CHO parental Ca -16, TAAR1 ag 14, TAAR1 antagonist 61*, TAAR1 nonsel count 26*, TAAR1 ant conf 38, Ga16 ag counter 8 and TAAR1 ag count 4.
`C[C@@H]1ON(C)[C@H]2C[C@H]3c4cc(-c5cc6ccccc6o5)ccc4CCN3C[C@@H]12` gave TAAR1 ag 2 and TAAR1 antagonist -19.

Assay outcomes from PubChem.
